This excerpt belongs to a sample that is enriched for hits.
UPR CHOP act: apoptotic UPR (CHOP) activation; CHO-CHOP luciferase reporter, luminescence; percent of tunicamycin response over DMSO baseline; activation, % at 10 µM; 330,000 tested, 0.34% active; AID 449763;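 active = at 10 µM dose, activation of 40% or more, normalized to positive control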;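 note: 100% = tunicamycin at 10 µg/mL and 0% = DMSO alone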
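Test system: CHO CHOP reporter cells. Input: 500 CHO-CHOP cells per well. Medium: F12 with 10% FBS. Technique: luciferase luminescence. Measure: percent activation relative to tunicamycin control. Dosing: 10 µM compound, 0.5% DMSO. Timing: 16-18 h cell attachment, then 6 h compound exposure, 37 °C.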
697 NFkB inh: inhibitors of the PMA/ionomycin-induced NF-kB reporter in 697 B cells | 330,000 tested, 0.33% active | AID 435022 | 697 B-cell NF-kB luciferase reporter, 16 h | inhibition, % at 4 µM; in the data active = inhibition above about 35%
CHOP inhibitor: CHOP inhibition in unfolded protein response; CHO-K1 CHOP-promoter luciferase, tunicamycin-induced, 15-18 h; AID 2732; inhibition, % at 10 µM; 220,000 tested, 3.8% active;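 active = compounds that reduced the stress-induced luciferase reporter signal by more than about 70% of percent inhibition, limit read from the data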;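 note: 0% = tunicamycin plus vehicle and 100% = wells without tunicamycin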
UPR XBP1 act: activators of adaptive arm of unfolded protein response (XBP1); AID 463104; CHO-XBP1 luciferase reporter, IRE1-XBP1 UPR activation, luminescence; percent of tunicamycin response, DMSO as zero; activation, % at 20 µM; 330,000 tested, 0.33% active;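 active = versus positive control, 20 µM dose yields 30% or more activation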;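 note: 100% = tunicamycin at 10 µg/mL and 0% = DMSO only wells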
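Assay system: IRE1-XBP1 luciferase reporter CHO line. Input: 1000 cells/well. Buffer or medium: F12 with 10% serum. Doses: 20 µM, 1% DMSO. Times: overnight seeding at 37 °C, 6 h compound treatment at 37 °C. Technique: Steady-Glo luciferase glow luminescence, 10 min after reagent addition.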
Jurkat NFkB inh: inhibitors of the PMA/ionomycin-induced NF-kB reporter in Jurkat cells; PMA/ionomycin-induced NF-kB luciferase reporter, luminescence; inhibition, % at 4 µM; 330,000 tested, 0.53% active; in the data active = inhibition above about 50%
697 NFkB conf: inhibitors of the PMA/ionomycin-induced NF-kB reporter in 697 B cells, retest; shares compounds with 697 NFkB inh; 697 B-cell NF-kB luciferase, 16 h; inhibition, % at 4 µM; 2,000 tested, 35% active; in the data active = inhibition mostly above about 28%, no sharp cut-off; inactive = mostly below about 22%
* = called active by the depositor; i = inactive; x = no result shown.

SMILES | UPR CHOP act | 697 NFkB inh | CHOP inhibitor | UPR XBP1 act | Jurkat NFkB inh | 697 NFkB conf
CC1Cc2ccccc2N1S(=O)(=O)c1cccc(C(=O)N2CCN(c3ncccn3)CC2)c1 (configuration not stated) | 1 | i | 17 | -5 | -40 | i
Cc1ccc2nc(NC(=O)c3cccs3)sc2c1 | -4 | -434 | 66 | -3 | -138 | -455
CCOC(=O)Cc1csc(NC(=O)C(NC(=O)C2CCCCC2)C(C)C)n1 (configuration not stated) | -1 | 10 | 17 | -1 | 3 | x
Cc1c(CC(C)(C)C(=O)O)n(Cc2ccc(Cl)cc2)c2ccc(F)cc12 | x | x | -3 | x | x | x
Cc1cc(NCc2ccccc2)n2ncc(-c3ccccc3)c2n1 | 6 | i | x | 2 | -135 | -397
Cc1csc(NC(=O)CSc2nnc(-c3ccccc3)o2)n1 | -1 | -87 | 34 | -1 | -78 | x
COc1ccc(C(=O)N/N=C/c2sc(N3CCOCC3)nc2-c2ccccc2)cc1OC | 1 | 41* | -40 | 6 | 2 | 32*
O=C1CCC2S/C(=C/Nc3ccc(C(F)(F)F)cc3)C(=O)N12 (configuration not stated) | -9 | 81* | 95* | -7 | 30 | 49*
Cc1ccc(S(=O)(=O)N2CCOCC2)cc1C(=O)N1CCN(c2ccc(C(F)(F)F)cn2)CC1 | 0 | 2 | x | -5 | 18 | x
CC(Oc1ccc(Br)cc1)C(=O)Nc1ccncc1 (configuration not stated) | 0 | 7 | 15 | -2 | 18 | x
CC1CCN(S(=O)(=O)c2cnc(Cl)c(Br)c2)CC1 | 0 | 38* | -25 | -2 | -1 | 23
C=CCn1c(SCc2nc3sc4c(c3c(=O)[nH]2)CCCC4)nc2ccccc2c1=O | 4 | -22 | -8 | 1 | -1 | x
Cc1ccc(NS(=O)(=O)c2ccc(Br)s2)cc1S(=O)(=O)N1CCOCC1 | 0 | 46* | 4 | -4 | -9 | -8
Cc1ccc(C)c(CN2C(=O)c3ccccc3S(=O)c3ccc(C(=O)N4CCN(c5ccccn5)CC4)cc32)c1 (configuration not stated) | 0 | i | -3 | 1 | -37 | i
CCN(CC)C(=O)c1[nH]cnc1C(=O)N[C@@H](C)C(=O)OC(C)(C)C | -1 | 10 | 4 | -2 | 1 | x
CC1=NN=C(c2ccccc2)C(c2c[nH]c3ccccc23)N1O (configuration not stated) | 2 | -14 | -29 | -1 | -14 | x
FC(F)(F)c1cc(CCN2CCNC[C@H]2Cc2cccc3ccccc23)cc(C(F)(F)F)c1 | 11 | 36* | x | 6 | 20 | 13
COC(=O)[C@@H]1CC[C@H](C)[C@@H](c2ccc(C)cc2)N1C(=O)c1ccc(/C=N/O[C@@H](C)c2cn([C@H](CO)Cc3ccccc3)nn2)cc1 | 13 | 52* | 25 | -3 | 28 | 26
O=C(Nc1nc2ccc(F)cc2s1)C1=COCCO1 | -6 | -250 | x | -8 | -100 | -76
Cc1ccc(-n2c(SCC3CNC(=O)O3)nnc2-c2ccccc2)cc1C (configuration not stated) | 1 | 5 | 0 | 2 | 8 | x
Cc1nc(NC(=O)/C=C/c2ccccc2)sc1C(=O)Nc1ccccc1Cl | -1 | -17 | 54 | -1 | 2 | x
O=C(/C=C/c1cc[n+](CC(=O)c2ccc3cccc4c3c2CC4)cc1)c1ccc2cccc3c2c1CC3 | -1 | 16 | -15 | -2 | 0 | x
S=C(NNc1cccc(Cl)c1)NC1CCCCC1 | 0 | 4 | 51 | 0 | 6 | x
CCOc1ccc(C2(C)CC(=O)N(C)C2=O)cc1 (configuration not stated) | 0 | 3 | x | -5 | 3 | x
CC(C)(CNC(=O)C1CCCN1C(=O)c1cccs1)N1CCOCC1 (configuration not stated) | -2 | 57* | 1 | 0 | -1 | -7
Cc1cc(=O)n2nc(N3CCCC(C(=O)NCc4cccc(Br)c4)C3)sc2n1 (configuration not stated) | -3 | -5 | x | 0 | 1 | x
Cc1cc(C)c2c(N)c(C(=O)Nc3ncc(C)s3)sc2n1 | -10 | -278 | 96* | -8 | 16 | -70
O=C(CNS(=O)(=O)c1cccc(Cl)c1)Nc1ccc(-c2nc3ccccc3s2)cc1 | 3 | -319 | 51 | 3 | -127 | -229
CCOc1ccccc1OCCC(=O)OCC(=O)Nc1c(C)nn(-c2ccccc2)c1C | 3 | -17 | x | -4 | 14 | x

Screening data as filed in PubChem BioAssay.
